Experimental data: paper PMC5322940 (Cell, 2016)

Target: CB1 protein (Homo sapiens, UniProt P21554, D324T/DEL307-313/E273K/E323T/H320Y/I317L/I319V/INS325[…]/K326D/Q314A/Q328R/R331I/R340E/S316A/T210A/T283V/T321G/T330A/V329G)
Experiment: Affinity mass spectrometry analysis of AM6538
Assay type: binding
Conditions: CB1 protein co-purified with AM6538
Method in brief: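 CB1–flavodoxin fusion expressed in HEK293F and purified in DDM/CHS. Membranes took up 20 µM test compound (3 h, 4 °C), then iodoacetamide; wash and elution buffers also carried test compound. Co-purified complex was desalted on G-25 to strip free ligand. About 1 µg was ultrafiltered (30 kDa cutoff, 13,000 g, 10 min, 4 °C) in 150 mM ammonium acetate, 0.02% DDM, 0.004% CHS; retained complex collected.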

Cc1c(C(=O)NN2CCCCC2)nn(-c2ccc(Cl)cc2Cl)c1-c1ccc(C#CCCO[N+](=O)[O-])cc1 [AM6538, 4-(4-(1-(2,4-dichlorophenyl)-4-methyl-3-(piperidin-1-ylcarbamoyl)-1H-pyrazol-5-yl)phenyl)but-3-yn-1-yl nitrate]
Covalent modification of CB1 cysteine residues: no evidence of covalent modification
